For one assay, the target named is T1, Cytochrome P450 2B6 (Homo sapiens, UniProt P20813).
T1 sequence (P20813 whole entry): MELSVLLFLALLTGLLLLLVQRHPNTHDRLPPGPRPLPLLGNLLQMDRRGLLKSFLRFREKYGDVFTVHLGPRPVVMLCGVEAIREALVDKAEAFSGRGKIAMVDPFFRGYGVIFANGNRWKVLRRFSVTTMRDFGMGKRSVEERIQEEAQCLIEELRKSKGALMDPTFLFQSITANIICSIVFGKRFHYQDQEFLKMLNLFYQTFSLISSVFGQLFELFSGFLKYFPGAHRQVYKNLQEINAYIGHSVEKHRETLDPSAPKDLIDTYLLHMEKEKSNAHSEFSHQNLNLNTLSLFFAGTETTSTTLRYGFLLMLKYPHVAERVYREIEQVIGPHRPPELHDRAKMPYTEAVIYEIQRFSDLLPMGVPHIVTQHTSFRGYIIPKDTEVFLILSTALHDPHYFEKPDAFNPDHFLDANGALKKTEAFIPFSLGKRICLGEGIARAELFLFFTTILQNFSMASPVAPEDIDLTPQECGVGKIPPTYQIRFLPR
Kind of assay: Inhibition of human CYP2B6 expressed in Sacchrosomes by fluorescence based assay. It counts as ADME.

For the next assay, the target named is T2, Cytochrome P450 1A1 (Homo sapiens, UniProt P04798).
T2 sequence (P04798 whole entry): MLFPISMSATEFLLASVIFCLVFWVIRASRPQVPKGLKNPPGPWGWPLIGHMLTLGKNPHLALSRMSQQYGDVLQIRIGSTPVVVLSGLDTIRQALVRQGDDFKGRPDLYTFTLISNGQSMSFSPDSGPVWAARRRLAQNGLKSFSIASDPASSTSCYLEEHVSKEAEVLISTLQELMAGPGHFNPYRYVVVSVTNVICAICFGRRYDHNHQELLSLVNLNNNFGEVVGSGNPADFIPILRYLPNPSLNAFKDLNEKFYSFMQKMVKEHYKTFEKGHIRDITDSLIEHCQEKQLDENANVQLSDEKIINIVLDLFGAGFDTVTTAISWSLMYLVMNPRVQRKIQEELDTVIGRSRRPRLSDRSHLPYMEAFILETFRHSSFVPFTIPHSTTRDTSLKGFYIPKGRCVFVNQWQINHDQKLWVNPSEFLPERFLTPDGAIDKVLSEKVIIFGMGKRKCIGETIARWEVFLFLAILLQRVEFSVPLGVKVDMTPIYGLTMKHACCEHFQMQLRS
Kind of assay: Inhibition of human CYP1A1 expressed in sacchrosomes using 7-ethoxyresorufin as substrate by fluorescence based assay. The method in brief: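 Enzymes were microsomal preparations isolated from recombinant baker's yeast (Sacchrosomes). Compounds were screened at 10 μM for percent inhibition, and IC50 values were also determined. Values are mean ± SD of three independent experiments. Alpha-naphthoflavone served as the positive control.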

In the next assay the test system is MCF7. Kind of assay: Induction of cell cycle arrest in human MCF7 over expressing CYP1A cells assessed as accumulation at G2/M phase incubated for 24 hrs by PI staining based flow cytometric analysis (reference value: 22.6%). Format: functional.
The species entered for assay [1] is Homo sapiens. Kind of assay: Selectivity ratio IC50 for inhibition of human CYP1A2 expressed in sacchrosomes toIC50 for Inhibition of CYP1A1 expressed in sacchrosomes.
For assay [2], the species on record is Homo sapiens. In words: Selectivity ratio IC50 for inhibition of human CYP1B1 expressed in sacchrosomes toIC50 for Inhibition of CYP1A1 expressed in sacchrosomes.

The source of these data is ChEMBL document CHEMBL4673221, “Furanoflavones pongapin and lanceolatin B blocks the cell cycle and induce senescence in CYP1A1-overexpressing breast cancer cells” (Bioorg Med Chem, 2018).

Molecules are shown by their SMILES.

Usually IC50 stands for the point on the concentration scale where inhibition reaches its midpoint. With `O=c1cc(-c2ccccc2)oc2c1ccc1occc12` [LANCEOLATIN B], the IC50 on Cytochrome P450 2B6 was > 20000 nM; on Cytochrome P450 1A1 it was 76 nM. Further, the Activity with MCF7 is reported as 9.2%.
`COc1c(-c2ccc3c(c2)OCO3)oc2c(ccc3occc32)c1=O` [PONGAPIN]: the IC50 was > 20000 nM against Cytochrome P450 2B6 and 71 nM against Cytochrome P450 1A1. Moreover, the Ratio IC50 in the assay filed under Homo sapiens [1] was found to be 13; in the assay filed under Homo sapiens [2], 52. In addition, in the assay with MCF7, the Activity worked out at 8.3%.
